In ChEMBL document CHEMBL1151787, “Salicylanilides: selective inhibitors of interleukin-12p40 production” (Bioorg Med Chem, 2008):
pIC50: −log10 of the molar value. Activity calls are given as the source filed them. No cut-off for these calls is given here.

Assays:
[1] = Inhibition of CD40L, IFN-gamma and IL18 mixture-induced IL12p40 production in mouse DC-B cells after 18 to 24 hrs by fluorescence immunoassay; assay type: functional, cell-based
In short: (§1)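 DC-B cells grown in GM-CSF (20 ng/mL) medium and passaged every 48 h. Cells were mixed with compound in low-serum assay medium (0.4% DMSO) and stimulated with murine CD40L 2 ng/mL, IL-18 40 ng/mL and IFN-gamma 20 ng/mL (final). Incubation was 18–24 h at 37 °C, 5% CO2. Supernatant IL-12p40 or IL-6 was measured by europium sandwich immunoassay (biotinylated detection antibody, Eu-streptavidin, 615 nm). Ten concentrations were tested, in triplicate, and results were expressed as percent of control versus concentration.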

[2] = Cytotoxicity against CD40L, IFN-gamma and IL18 mixture-stimulated mouse DC-B cells at <100 nM after 18 hrs by CellTiter-Glo assay; assay type: cell-based
In short: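 Murine dendritic cell line DC-B treated with test compound, then stimulated as in the cytokine assay (mouse CD40L, IL-18, IFN-gamma) and incubated 18 h. CellTiter-Glo reagent added in volume equal to the culture. Plates shaken 2 min to lyse cells, then left 10 min without shaking. Luminescence read on a microplate reader.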

[3] = Inhibition of CD40L, IFN-gamma and IL18 mixture-induced IL6 production in mouse DC-B cells after 18 to 24 hrs by fluorescence immunoassay; assay type: functional, cell-based; in short: as §1
Mus musculus = species: Mus musculus; assay: Inhibition of CD40L, IFN-gamma and IL18 mixture-induced IL12p40 production in mouse DC-B cells at 10 uM after 18 to 24 hrs by fluorescence immunoassay; assay type: functional, cell-based

Row | Structure (SMILES) | pIC50 [1] | Activity [2] | pIC50 [3] | Activity (Mus musculus)
1 | O=C(Nc1cc(Cl)cc(Cl)c1)c1ccc([N+](=O)[O-])cc1O | 6.49 | Non-toxic | 6.60 | 
2 | O=C(Nc1cc(C(F)(F)F)cc(C(F)(F)F)c1)c1ccccc1O | 6.92 | Non-toxic | 6.13 | 
3 | O=C(Nc1cc(Cl)c(Cl)cc1Cl)c1ccccc1O | 7.35 | Non-toxic | < 5.00 | 
4 | O=c1oc2cc(Cl)ccc2c(=O)n1-c1cc(C(F)(F)F)cc(C(F)(F)F)c1 | 6.55 | Non-toxic | 6.46 | 
5 | O=C(Nc1cc(Cl)cc(Cl)c1)c1ccccc1O | 7.89 | Non-toxic | < 5.00 | 
6 | O=C(Nc1cc(Cl)cc(Cl)c1)c1cc(Br)ccc1O | 7.89 | Non-toxic | 6.52 | 
7 | CN(C(=O)c1ccccc1O)c1cc(Cl)cc(Cl)c1 | < 5.00 | Non-toxic | < 5.00 | 
8 | O=C(O)CN(C(=O)c1ccccc1O)c1cc(Cl)cc(Cl)c1 | < 5.00 | Non-toxic | < 5.00 | 
9 | O=C1c2cccc(O)c2C(=O)N1c1cc(Cl)cc(Cl)c1 | < 5.00 | Non-toxic | < 5.00 | 
10 | Cc1cc(C)cc(NC(=O)c2ccccc2O)c1 | < 5.00 | Non-toxic | < 5.00 | 
11 | O=C(Nc1cc(Cl)c(Cl)cc1Cl)c1cc(Br)ccc1O | 7.13 | Non-toxic | 6.19 | 
12 | O=C(Nc1ccccn1)c1ccccc1O | < 5.00 | Non-toxic | < 5.00 | 
13 | O=C(Nc1ccc(Cl)c(Cl)c1)c1cc(Cl)ccc1O | 6.89 | Non-toxic | 6.89 | 
14 | O=C(Nc1cc(C(F)(F)F)ccc1Cl)c1ccccc1O | 6.70 | Non-toxic | 5.74 | 
15 | O=C(Nc1cc(Cl)cc(Cl)c1)c1ccccc1OCc1ccccc1 | < 5.00 | Non-toxic | < 5.00 | inactive
16 | O=C(Nc1cc(Cl)cc(Cl)c1)c1cc([N+](=O)[O-])ccc1O | 6.39 | Non-toxic | 6.77 | 
17 | O=C(Nc1cccc(Cl)c1)c1ccccc1O | 5.29 | Non-toxic | < 5.00 | 
18 | O=C(Nc1cc(Cl)cc(Cl)c1)c1ccccc1NS(=O)(=O)c1ccc(Cl)c([N+](=O)[O-])c1 | 6.62 | Non-toxic | 6.66 | 
19 | Oc1ccc(Br)cc1CNc1cc(Cl)cc(Cl)c1 | 5.57 | Non-toxic | 5.77 | 
20 | O=C(Nc1ccc(O)cc1)c1ccccc1O [OSALMID] | < 5.00 | Non-toxic | < 5.00 | 
